Source: ChEMBL document CHEMBL1136016, “Synthesis, biological activity, and molecular modeling investigation of new pyrazolo[4,3-e]-1,2,4-triazolo[1,5-c]pyrimidine derivatives as human A(3) adenosine receptor antagonists” (J Med Chem, 2002)
pIC50, pKi: −log10 of the molar value.

Assays:
Adenosine receptor A2b [1] = biological target: T1, Adenosine receptor A2b (Homo sapiens, UniProt P29275); assay: Displacement of [3H]DPCPX from human Adenosine A2B receptor expressed in HEK293 cells; […]; type: cell-based
T1 sequence (P29275 whole entry): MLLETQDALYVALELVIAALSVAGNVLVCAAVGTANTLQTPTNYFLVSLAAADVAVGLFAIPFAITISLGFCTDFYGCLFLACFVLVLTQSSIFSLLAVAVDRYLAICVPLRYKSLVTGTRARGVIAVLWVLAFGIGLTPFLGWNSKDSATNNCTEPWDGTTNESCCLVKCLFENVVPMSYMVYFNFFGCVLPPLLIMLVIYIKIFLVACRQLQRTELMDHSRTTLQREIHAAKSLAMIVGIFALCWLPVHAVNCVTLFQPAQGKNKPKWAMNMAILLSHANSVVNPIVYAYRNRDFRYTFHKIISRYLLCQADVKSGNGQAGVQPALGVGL
Outline: (§1)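 Competition binding on membranes of HEK-293 cells carrying recombinant human A2B receptor. Incubation 60 min at 25 °C in 50 mM Tris HCl pH 7.4 with 10 mM MgCl2, 1 mM EDTA, 0.1 mM benzamidine and 2 IU/mL adenosine deaminase. Radioligand 40 nM [3H]DPCPX, at least six to eight test concentrations. NECA defined nonspecific binding. Bound ligand separated on glass-fibre filters and counted; n = 3-6.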

[2] = biological target: Adenosine receptors; A1 & A3 (Homo sapiens) (UniProt P30542+P0DMS8); assay: Selectivity ratio (hA1/hA3); type: protein assay
Adenosine receptor A1 [3] = biological target: T2, Adenosine receptor A1 (Homo sapiens, UniProt P30542); assay: Displacement of [3H]DPCPX from human Adenosine A1 receptor expressed in CHO cells; range 345-465; type: cell-based
T2 sequence (P30542 whole entry): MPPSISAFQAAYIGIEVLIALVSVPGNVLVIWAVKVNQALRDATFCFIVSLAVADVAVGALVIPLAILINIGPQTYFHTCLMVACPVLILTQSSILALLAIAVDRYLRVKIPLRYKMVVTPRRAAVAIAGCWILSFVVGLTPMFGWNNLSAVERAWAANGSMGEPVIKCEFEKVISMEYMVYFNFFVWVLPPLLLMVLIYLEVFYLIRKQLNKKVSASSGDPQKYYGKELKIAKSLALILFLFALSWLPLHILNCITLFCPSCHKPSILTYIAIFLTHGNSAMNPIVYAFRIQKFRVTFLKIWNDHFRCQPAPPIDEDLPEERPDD

Adenosine receptor A2a [4] = biological target: T3, Adenosine receptor A2a (Homo sapiens, UniProt P29274); assay: Displacement of [3H]SCH-58261 from human Adenosine A2A receptor expressed in HEK293 cells; range 114-170; type: cell-based
[5] = biological target: Adenosine receptors; A2b & A3 (Homo sapiens) (UniProt P29275+P0DMS8); assay: Selectivity ratio (h2B/hA3); type: protein assay
Adenosine receptor A3 [6] = biological target: T4, Adenosine receptor A3 (Homo sapiens, UniProt P0DMS8); assay: Displacement of [3H]MRE3008-F20 binding at human Adenosine A3 receptor expressed in HEK cells; range 0.77-0.96; type: cell-based, HEK293
T4 sequence (P0DMS8 whole entry): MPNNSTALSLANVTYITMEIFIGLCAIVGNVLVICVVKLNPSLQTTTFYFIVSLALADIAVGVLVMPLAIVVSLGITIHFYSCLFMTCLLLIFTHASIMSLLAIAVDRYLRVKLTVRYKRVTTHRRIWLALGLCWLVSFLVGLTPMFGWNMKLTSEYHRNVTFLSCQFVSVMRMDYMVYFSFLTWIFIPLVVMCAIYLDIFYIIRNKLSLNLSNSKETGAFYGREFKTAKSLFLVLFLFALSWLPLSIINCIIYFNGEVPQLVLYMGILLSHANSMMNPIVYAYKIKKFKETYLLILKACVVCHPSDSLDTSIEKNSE

Adenosine receptor A2a [7] = biological target: T3, Adenosine receptor A2a; assay: Displacement of [3H]SCH-58261 from human Adenosine A2A receptor expressed in HEK293 cells; range 83-120; type: cell-based
Adenosine receptor A2b [8] = biological target: T1, Adenosine receptor A2b; assay: Displacement of [3H]DPCPX from human Adenosine A2B receptor expressed in HEK293 cells; range 65-94; type: cell-based; outline: as §1
Adenosine receptor A3 [9] = biological target: T4, Adenosine receptor A3; assay: Displacement of [3H]MRE3008-F20 binding at human Adenosine A3 receptor expressed in HEK cells; range 0.76-0.98; type: cell-based, HEK293
Adenosine receptor A1 [10] = biological target: T2, Adenosine receptor A1; assay: Displacement of [3H]DPCPX from human Adenosine A1 receptor expressed in CHO cells; range 245-319; type: cell-based
Adenosine receptor A1 [11] = biological target: T2, Adenosine receptor A1; assay: Displacement of [3H]DPCPX from human Adenosine A1 receptor expressed in CHO cells; range 330-478; type: cell-based
Outline: (§2)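 Human recombinant A1 receptor in CHO cell membranes, resuspended in 50 mM Tris HCl pH 7.4. Displacement run 120 min at 25 °C with 1 nM [3H]DPCPX, 50 µg protein per assay, and at least six to eight test concentrations. Nonspecific binding defined with CHA. Bound and free separated on glass-fiber filters; filter radioactivity counted. n = 3-6.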

Adenosine receptor A2a [12] = biological target: T3, Adenosine receptor A2a; assay: Displacement of [3H]SCH-58261 from human Adenosine A2A receptor expressed in HEK293 cells; range 24-48; type: cell-based
Adenosine receptor A3 [13] = biological target: T4, Adenosine receptor A3; assay: biochemical
Adenosine receptor A2b [14] = biological target: T1, Adenosine receptor A2b; assay: Displacement of [3H]DPCPX from human Adenosine A2B receptor expressed in HEK293 cells; range 115-161; type: cell-based
Outline: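 HEK-293 membranes expressing the human receptor were incubated 60 min at 25 °C. Six to eight test concentrations were used. Nonspecific binding was set with NECA. n = 3-6.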

Adenosine receptor A3 [15] = biological target: T4, Adenosine receptor A3; assay: Displacement of [3H]MRE3008-F20 from human Adenosine A3 receptor expressed in HEK cells; range 0.10-0.18; type: cell-based, HEK293
Adenosine receptor A2a [16] = biological target: T3, Adenosine receptor A2a; assay: Displacement of [3H]SCH-58261 from human Adenosine A2A receptor expressed in HEK293 cells; range 40-96; type: cell-based
Adenosine receptor A2b [17] = biological target: T1, Adenosine receptor A2b; assay: Displacement of [3H]-DPCPX from human Adenosine A2B receptor expressed in HEK293 cells; range 206-282; type: cell-based; outline: as §1
Adenosine receptor A2b [18] = biological target: T1, Adenosine receptor A2b; assay: Displacement of [3H]DPCPX from human Adenosine A2B receptor expressed in HEK293 cells; range 116-134; type: cell-based
Outline: (§3)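 Membranes from HEK-293 cells with human recombinant A2B receptor. Incubation 60 min at 25 °C in 50 mM Tris HCl, 10 mM MgCl2, 1 mM EDTA, 0.1 mM benzamidine, pH 7.4, with 2 IU/mL adenosine deaminase and 40 nM [3H]DPCPX. At least six to eight test concentrations. Nonspecific binding defined with NECA. n = 3-6.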

Adenosine receptor A3 [19] = biological target: T4, Adenosine receptor A3; assay: biochemical; remark: listed apart in the source
Adenosine receptor A1 [20] = biological target: T2, Adenosine receptor A1; assay: Displacement of [3H]DPCPX from human Adenosine A1 receptor expressed in CHO cells; range 156-258; type: cell-based
Adenosine receptor A2a [21] = biological target: T3, Adenosine receptor A2a; assay: Displacement of [3H]SCH-58261 from human Adenosine A2A receptor expressed in HEK293 cells; range 71-111; type: cell-based
Adenosine receptor A2b [22] = biological target: T1, Adenosine receptor A2b; assay: Displacement of [3H]DPCPX from human Adenosine A2B receptor expressed in HEK293 cells; type: cell-based; outline: as §3
Adenosine receptor A3 [23] = biological target: T4, Adenosine receptor A3; assay: Inhibition of IB-MECA agonist-mediated cAMP production in membranes of CHO cells expressing human Adenosine A3 receptor; type: functional, cell-based
Outline: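 Human A3-CHO membranes (in 50 mM Tris HCl, 10 mM MgCl2, 1 mM EDTA, pH 7.4) were preincubated for 10 min at 37 °C with 5 µM GTP, 0.5 mM Ro 20-1724 and 2.0 IU/mL adenosine deaminase. IB-MECA (100 nM) or antagonist was then added with 1 mM ATP and forskolin for 10 min. The reaction was stopped by 2 min boiling. cAMP was measured by [3H]cAMP competitive protein binding using beef adrenal binding protein, 150 min at 4 °C.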

Adenosine receptor A2a [24] = biological target: T3, Adenosine receptor A2a; assay: Displacement of [3H]SCH-58261 from human Adenosine A2A receptor expressed in CHO cells; type: cell-based
Outline: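 Membranes from CHO cells expressing the human receptor (50 µg protein) with [3H]SCH58261 and six to eight competitor concentrations. Incubated 60 min at 25 °C. Nonspecific binding was set with NECA.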

Adenosine receptor A3 [25] = biological target: T4, Adenosine receptor A3; assay: Displacement of […] from human Adenosine A3 receptor expressed in CHO cells; type: cell-based
Outline: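 Membranes from CHO cells stably expressing human A3, in 50 mM Tris HCl, 10 mM MgCl2 (pH 7.4), 50 µg protein per tube, with 1 nM [3H]MRE3008-F20. Six to eight ligand concentrations were run in duplicate, 120 min at 4 °C. Nonspecific binding was taken with 1 µM MRE3008-F20. Bound ligand was collected on GF/B filters and counted; n = 3-6.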

Adenosine receptor A1 [26] = biological target: T2, Adenosine receptor A1; assay: Displacement of [3H]DPCPX from human Adenosine A1 receptor expressed in CHO cells; type: cell-based; outline: as §2

T3 sequence (P29274 whole entry): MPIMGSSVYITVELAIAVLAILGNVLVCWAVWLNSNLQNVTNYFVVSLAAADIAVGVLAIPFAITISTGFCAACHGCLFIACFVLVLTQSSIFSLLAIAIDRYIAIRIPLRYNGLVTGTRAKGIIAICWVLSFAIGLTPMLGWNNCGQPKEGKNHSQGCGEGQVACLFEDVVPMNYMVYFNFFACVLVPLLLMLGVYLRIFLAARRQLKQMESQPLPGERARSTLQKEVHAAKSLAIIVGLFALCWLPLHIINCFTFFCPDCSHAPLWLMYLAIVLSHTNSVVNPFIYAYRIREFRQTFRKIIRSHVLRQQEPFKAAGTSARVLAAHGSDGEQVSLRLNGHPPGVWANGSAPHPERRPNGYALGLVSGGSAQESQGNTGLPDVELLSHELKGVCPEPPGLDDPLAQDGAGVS

CCn1cc2c(nc(NC(=O)Nc3cccc(OC)c3)n3nc(-c4ccco4)nc23)n1
pKi (Adenosine receptor A2b [1]): 6.67
Ratio [2]: 465
pKi (Adenosine receptor A1 [3]): 6.40
pKi (Adenosine receptor A2a [4]): 6.85
Ratio [5]: 250
pKi (Adenosine receptor A3 [6]): 9.07

CCCCn1cc2c(nc(NC(=O)Nc3ccccc3Cl)n3nc(-c4ccco4)nc23)n1
pKi (Adenosine receptor A2a [7]): 7.00
pKi (Adenosine receptor A2b [8]): 7.11
pKi (Adenosine receptor A3 [9]): 9.07
Ratio [2]: 326
pKi (Adenosine receptor A1 [10]): 6.55
Ratio [5]: 91

CCCn1cc2c(nc(NC(=O)Nc3ccc(C(F)(F)F)cc3)n3nc(-c4ccco4)nc23)n1
pKi (Adenosine receptor A1 [11]): 6.40
pKi (Adenosine receptor A2a [12]): 7.47
pKi (Adenosine receptor A3 [13]): 9.29
Ratio [2]: 784
pKi (Adenosine receptor A2b [14]): 6.87
Ratio [5]: 267

CCCn1cc2c(nc(NC(=O)Nc3ccccc3)n3nc(-c4ccco4)nc23)n1
pKi (Adenosine receptor A3 [15]): 9.82
Ratio [2]: 1170
pKi (Adenosine receptor A2a [16]): 7.21
Ratio [5]: 1610
pKi (Adenosine receptor A2b [17]): 6.62

CCCCn1cc2c(nc(NC(=O)Nc3ccccc3OC)n3nc(-c4ccco4)nc23)n1
pKi (Adenosine receptor A2b [18]): 6.90
Ratio [2]: 351
pKi (Adenosine receptor A3 [19]): 9.24
pKi (Adenosine receptor A1 [20]): 6.70
Ratio [5]: 219
pKi (Adenosine receptor A2a [21]): 7.04

Cn1cc2c(nc(NC(=O)Cc3ccccc3)n3nc(-c4ccco4)nc23)n1
pKi (Adenosine receptor A2b [22]): 6.78
Ratio [2]: 867
pIC50 (Adenosine receptor A3 [23]): 8.19
pKi (Adenosine receptor A2a [24]): 6.37
Ratio [5]: 204
pKi (Adenosine receptor A3 [25]): 9.09
pKi (Adenosine receptor A1 [26]): 6.15
